Source: ChEMBL document CHEMBL3393001, “Flavonoids as noncompetitive inhibitors of Dengue virus NS2B-NS3 protease: inhibition kinetics and docking studies” (Bioorg Med Chem, 2015)
In brackets after ≈: the same amount, converted by molar mass.

Columns and labels:
dengue virus type 2 = assay: Antiviral activity against dengue virus 2 infected in african green monkey Vero cells assessed as reduction in viral replication dosed after adsorption with 200 FFU of virus for 1 hour by foci forming unit reduction assay; format: functional, organism-based
[1] = Inhibition of dengue virus 2 NS2B-NS3 serine protease assessed as reduction in hydrolysis of Boc-Gly-Arg-Arg-7-amino-4-methylcumarin substrate; parameters: species or system dengue virus type 2
[2] = Inhibition of dengue virus 2 NS2B-NS3 serine protease assessed as reduction in hydrolysis of Boc-Gly-Arg-Arg-7-amino-4-methylcumarin substrate by Dixon plot; parameters: species or system dengue virus type 2
Method in brief: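 Recombinant DENV2 NS2B-NS3 at 47.63 nM in 200 mM Tris-HCl pH 9.5, 6 mM NaCl, 30% glycerol. Boc-Gly-Arg-Arg-AMC at 25–200 µM with inhibitor fixed at 10–32 µM; AMC release read at ex 380/em 460 nm. Analysed by Lineweaver-Burk and Dixon plots, with Ki = Kiapp/(1+[S]/Km), [S] […] Mean of three independent assays.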

[3] = Inhibition of dengue virus 3 NS2B-NS3 serine protease assessed as reduction in hydrolysis of Boc-Gly-Arg-Arg-7-amino-4-methylcumarin substrate; parameters: species or system dengue virus type 3
Method in brief: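 Recombinant DENV3 NS2B-NS3 (50 nM) was run in 50 mM Tris HCl pH 9.0 with 1 mM CHAPS and 100 substrate. Compounds in DMSO were screened at 50 final, with IC50 from serial dilutions over 0.5–200. Three independent determinations in duplicate; background-corrected 2-parameter fit (lower limit 0, upper 100).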

[4] = Inhibition of dengue virus 3 NS2B-NS3 serine protease assessed as reduction in hydrolysis of Boc-Gly-Arg-Arg-7-amino-4-methylcumarin substrate by Dixon plot; parameters: species or system dengue virus type 3
[5] = Non-competitive inhibition of dengue virus 2 NS2B-NS3 serine protease assessed as reduction in hydrolysis of Boc-Gly-Arg-Arg-7-amino-4-methylcumarin substrate by Lineweaver-Burk plot and Dixon plot; parameters: species or system dengue virus type 2
[6] = Binding affinity to NT-647-NHS fluorescent dye-labeled dengue virus 3 NS2B-NS3 serine protease incubated for 10 mins by microscale thermophoresis method; parameters: species or system dengue virus type 3
Method in brief: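 Recombinant DENV3 NS2B-NS3, dye-labeled, mixed 1:1 with ligand dilutions to a final 25 nM protein and 0.06–1000 µM ligand. Buffer: 50 mM Tris-HCl pH 9.0, 1 mM CHAPS, plus 10% DMSO and 0.05% Tween 20 on the ligand side only. After 10 min, capillary thermophoresis was measured. KD came from data fitting, mean of three independent assays.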

| Compound | IC50 (dengue virus type 2) | IC50 [1] | IC50 [3] | Ki [2] | Ki [4] | Ki [5] | Kd [6] |
| --- | --- | --- | --- | --- | --- | --- | --- |
| O=c1cc(-c2ccccc2)oc2cc(O)c(O)c(O)c12 [BAICALEIN] | 6.46 µg/mL (≈ 23.9 µM) | – | – | – | – | – | – |
| O=c1c(O[C@@H]2O[C@H](CO)[C@@H](O)[C@H](O)[C@H]2O)c(-c2ccc(O)c(O)c2)oc2cc(O)cc(O)c12 [ISOQUERCETIN] | – | 44 µM | 42.4 µM | 25.9 µM | 37.1 µM | – | – |
| O.O=c1c(O)c(-c2ccc(O)c(O)c2)oc2cc(O)cc(O)c12 [QUERCETIN DIHYDRATE] | 35.7 µg/mL | 35.2 µM | 22.7 µM | 20.7 µM | 19.9 µM | – | 20 µM |
| C[C@@H]1O[C@@H](Oc2c(-c3ccc(O)c(O)c3)oc3cc(O)cc(O)c3c2=O)[C@H](O)[C@H](O)[C@H]1O [QUERCITRIN] | – | 43.6 µM | 32 µM | 25.7 µM | 28 µM | – | – |

Now from value to compound, other results behind:

| IC50 (dengue virus type 2) | IC50 [1] | IC50 [3] | Compound | Ki [2] | Ki [4] | Ki [5] | Kd [6] |
| --- | --- | --- | --- | --- | --- | --- | --- |
| 55 µg/mL (≈ 192 µM) | – | – | O=c1c(O)c(-c2ccc(O)c(O)c2)oc2cc(O)ccc12 [FISETIN] | – | – | – | – |
| – | 37.8 µM | 27.7 µM | O=c1c(O)c(-c2ccc(O)cc2)oc2cc(O)cc(O)c12 [KAEMPFEROL] | 22.3 µM | 24.2 µM | – | – |
| – | 22.3 µM | 29.3 µM | O=c1c(O)c(-c2cc(O)c(O)c(O)c2)oc2cc(O)cc(O)c12 [MYRICETIN] | – | 25.7 µM | 4.7 µM | – |
